# In ChEMBL document CHEMBL3792365, “Dioxol and dihydrodioxin analogs of 2- and 3-phenylacetonitriles as potent anti-cancer agents with nanomolar activity against a variety of human cancer cells” (2016):
# What was measured:
# Assay type in all cases: functional
# KM12 = assay: Growth inhibition of human KM12 cells after 48 hrs by sulforhodamine B assay; conditions: KM12, 48 h
# Summary of the method: (§1)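 Five-dose testing against a 60-line human tumor cell panel. GI50 is the drug concentration giving a 50% reduction in net protein increase relative to untreated control cells.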
# [1] = Growth inhibition of human HOP92 cells after 48 hrs by sulforhodamine B assay; conditions: HOP-92, 48 h; summary of the method: as §1
# [2] = Growth inhibition of human HCC2998 cells after 48 hrs by sulforhodamine B assay; conditions: HCC 2998, 48 h; summary of the method: as §1
# NCI-H23 [3] = assay: Growth inhibition of human NCI-H23 cells at 10 uM after 48 hrs by sulforhodamine B assay; conditions: NCI-H23, 48 h, values are per cent of control
# [4] = Growth inhibition of human SF295 cells at 10 uM after 48 hrs by sulforhodamine B assay; conditions: SF-295, 48 h, values are per cent of control
# CCRF-CEM [5] = assay: Growth inhibition of human CCRF-CEM cells at 10 uM after 48 hrs by sulforhodamine B assay; conditions: values are per cent of control
# [6] = Growth inhibition of human HL-60(TB) cells after 48 hrs by sulforhodamine B assay; conditions: HL-60, 48 h
# Summary of the method: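 Five-dose study across the 60-cell human tumour panel. GI50 is the drug concentration giving a 50% reduction in net protein increase relative to control cells.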
# [7] = Growth inhibition of human IGROV1 cells after 48 hrs by sulforhodamine B assay; conditions: IGROV-1, 48 h; summary of the method: as §1
# [8] = Growth inhibition of human MOLT4 cells after 48 hrs by sulforhodamine B assay; conditions: MOLT-4, 48 h
# Summary of the method: (§2)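 Five-dose concentration series run across a panel of 60 human tumour cell lines. GI50 is taken as the drug concentration giving a 50% reduction in net protein increase relative to untreated control cells.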
# U-251 [9] = assay: Growth inhibition of human U251 cells after 48 hrs by sulforhodamine B assay; conditions: U-251, 48 h; summary of the method: as §2
# [10] = Growth inhibition of human UACC257 cells at 10 uM after 48 hrs by sulforhodamine B assay; conditions: UACC-257, 48 h, values are per cent of control
# MDA-MB-231 = assay: Growth inhibition of human MDA-MB-231 cells after 48 hrs by sulforhodamine B assay; conditions: MDA-MB-231, 48 h; summary of the method: as §1
# [11] = Growth inhibition of human OVCAR3 cells after 48 hrs by sulforhodamine B assay; conditions: OVCAR-3, 48 h; summary of the method: as §2
# [12] = Growth inhibition of human HCT116 cells after 48 hrs by sulforhodamine B assay; conditions: HCT-116, 48 h; summary of the method: as §1
# [13] = Growth inhibition of human RPMI8226 cells at 10 uM after 48 hrs by sulforhodamine B assay; conditions: RPMI-8226, 48 h, values are per cent of control
# NCI-H522 = assay: Growth inhibition of human NCI-H522 cells after 48 hrs by sulforhodamine B assay; conditions: NCI-H522, 48 h; summary of the method: as §2
# [14] = Growth inhibition of human Hs 578T cells at 10 uM after 48 hrs by sulforhodamine B assay; conditions: values are per cent of control
# [15] = Growth inhibition of human LOXIMVI cells at 10 uM after 48 hrs by sulforhodamine B assay; conditions: LOX IMVI, values are per cent of control
# MCF7 [16] = assay: Growth inhibition of human MCF7 cells after 48 hrs by sulforhodamine B assay; conditions: MCF7, 48 h; summary of the method: as §1
# [17] = Growth inhibition of human DU145 cells after 48 hrs by sulforhodamine B assay; conditions: DU-145, 48 h; summary of the method: as §1
# [18] = Growth inhibition of human OVCAR3 cells at 10 uM after 48 hrs by sulforhodamine B assay; conditions: OVCAR-3, 48 h, values are per cent of control
# MCF7 [19] = assay: Growth inhibition of human MCF7 cells at 10 uM after 48 hrs by sulforhodamine B assay; conditions: MCF7, 48 h, values are per cent of control
# Malme-3M = assay: Growth inhibition of human MALME-3M cells at 10 uM after 48 hrs by sulforhodamine B assay; conditions: values are per cent of control
# [20] = Growth inhibition of human HOP62 cells after 48 hrs by sulforhodamine B assay; conditions: HOP-62, 48 h; summary of the method: as §1
# [21] = Growth inhibition of human OVCAR8 cells at 10 uM after 48 hrs by sulforhodamine B assay; conditions: OVCAR-8, 48 h, values are per cent of control
# [22] = Growth inhibition of human PC3 cells after 48 hrs by sulforhodamine B assay; conditions: PC-3, 48 h; summary of the method: as §2
# [23] = Growth inhibition of human UO31 cells at 10 uM after 48 hrs by sulforhodamine B assay; conditions: UO-31, 48 h, values are per cent of control
# NCI-H23 [24] = assay: Growth inhibition of human NCI-H23 cells after 48 hrs by sulforhodamine B assay; conditions: NCI-H23, 48 h; summary of the method: as §2
# [25] = Growth inhibition of human HCT15 cells after 48 hrs by sulforhodamine B assay; conditions: HCT-15, 48 h; summary of the method: as §1
# [26] = Growth inhibition of human OVCAR4 cells after 48 hrs by sulforhodamine B assay; conditions: OVCAR-4, 48 h; summary of the method: as §2
# [27] = Growth inhibition of human OVCAR5 cells at 10 uM after 48 hrs by sulforhodamine B assay; conditions: OVCAR-5, 48 h, values are per cent of control
# [28] = Growth inhibition of human UO31 cells after 48 hrs by sulforhodamine B assay; conditions: UO-31, 48 h
# Summary of the method: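 Five-dose testing across the 60-line human tumour cell panel. GI50 is the drug concentration that gives a 50% reduction in net protein increase relative to control cells.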
# A498 = assay: Growth inhibition of human A498 cells at 10 uM after 48 hrs by sulforhodamine B assay; conditions: A498, 48 h, values are per cent of control
# [29] = Growth inhibition of human PC3 cells at 10 uM after 48 hrs by sulforhodamine B assay; conditions: PC-3, 48 h, values are per cent of control
# MDA-MB-468 = assay: Growth inhibition of human MDA-MB-468 cells after 48 hrs by sulforhodamine B assay; conditions: MDA-MB-468, 48 h; summary of the method: as §1
# [30] = Growth inhibition of human SF295 cells after 48 hrs by sulforhodamine B assay; conditions: SF-295, 48 h; summary of the method: as §2
# [31] = Growth inhibition of human MOLT4 cells at 10 uM after 48 hrs by sulforhodamine B assay; conditions: MOLT-4, 48 h, values are per cent of control
# CCRF-CEM [32] = assay: Growth inhibition of human CCRF-CEM cells after 48 hrs by sulforhodamine B assay; summary of the method: as §1
# 786-0 = assay: Growth inhibition of human 786-0 cells after 48 hrs by sulforhodamine B assay; conditions: 786-0, 48 h; summary of the method: as §1
# [33] = Growth inhibition of human SF268 cells after 48 hrs by sulforhodamine B assay; conditions: SF-268, 48 h; summary of the method: as §2
# [34] = Growth inhibition of human HL-60(TB) cells at 10 uM after 48 hrs by sulforhodamine B assay; conditions: HL-60, 48 h, values are per cent of control
# U-251 [35] = assay: Growth inhibition of human U251 cells at 10 uM after 48 hrs by sulforhodamine B assay; conditions: U-251, 48 h, values are per cent of control
smiles,measurement,setting,value
COc1ccc(/C=C(\C#N)c2ccc3c(c2)OCO3)c2ccccc12,GI50,KM12,2.39 µM
same,GI50,[1],12 µM
same,GI50,[2],5.42 µM
same,"growth, % of control at 10 µM",NCI-H23 [3],49.9%
same,"growth, % of control at 10 µM",[4],5.6%
same,"growth, % of control at 10 µM",CCRF-CEM [5],21.6%
same,GI50,[6],1.57 µM
same,GI50,[7],4.07 µM
same,GI50,[8],3.71 µM
same,GI50,U-251 [9],2.71 µM
same,"growth, % of control at 10 µM",[10],41%
same,GI50,MDA-MB-231,2.43 µM
same,GI50,[11],3.04 µM
same,GI50,[12],2.41 µM
same,"growth, % of control at 10 µM",[13],5.3%
same,GI50,NCI-H522,2.37 µM
same,"growth, % of control at 10 µM",[14],-14.1%
same,"growth, % of control at 10 µM",[15],35.2%
same,GI50,MCF7 [16],0.61 µM
same,GI50,[17],3.49 µM
same,"growth, % of control at 10 µM",[18],-21.2%
same,"growth, % of control at 10 µM",MCF7 [19],12.1%
same,"growth, % of control at 10 µM",Malme-3M,37.9%
same,GI50,[20],2.14 µM
same,"growth, % of control at 10 µM",[21],29%
same,GI50,[22],3.04 µM
same,"growth, % of control at 10 µM",[23],42.1%
same,GI50,NCI-H23 [24],5.09 µM
same,GI50,[25],0.75 µM
same,GI50,[26],3.79 µM
same,"growth, % of control at 10 µM",[27],55.7%
same,GI50,[28],6.24 µM
same,"growth, % of control at 10 µM",A498,-8.4%
same,"growth, % of control at 10 µM",[29],36.1%
same,GI50,MDA-MB-468,0.51 µM
same,GI50,[30],1.91 µM
same,"growth, % of control at 10 µM",[31],26.8%
same,GI50,CCRF-CEM [32],1.91 µM
same,GI50,786-0,4.38 µM
same,GI50,[33],9.34 µM
same,"growth, % of control at 10 µM",[34],7.8%
same,"growth, % of control at 10 µM",U-251 [35],18.7%
N#C/C(=C\c1cccc2ccccc12)c1ccc2c(c1)OCO2,GI50,KM12,3.77 µM
same,GI50,[1],4.55 µM
same,GI50,[2],11 µM
same,"growth, % of control at 10 µM",NCI-H23 [3],77.7%
same,"growth, % of control at 10 µM",[4],68.2%
same,"growth, % of control at 10 µM",CCRF-CEM [5],52.3%
same,GI50,[6],3.5 µM
same,GI50,[7],5.95 µM
same,GI50,[8],4.99 µM
same,GI50,U-251 [9],3.85 µM
same,"growth, % of control at 10 µM",[10],103%
same,GI50,MDA-MB-231,5.11 µM
same,GI50,[11],4.18 µM
same,GI50,[12],3.72 µM
same,"growth, % of control at 10 µM",[13],77%
same,GI50,NCI-H522,2.89 µM
same,"growth, % of control at 10 µM",[14],65.5%
same,"growth, % of control at 10 µM",[15],65.2%
same,GI50,MCF7 [16],1.99 µM
same,GI50,[17],6.94 µM
same,"growth, % of control at 10 µM",[18],46.8%
same,"growth, % of control at 10 µM",MCF7 [19],26.1%
same,"growth, % of control at 10 µM",Malme-3M,73.3%
same,GI50,[20],3.77 µM
same,"growth, % of control at 10 µM",[21],99%
same,GI50,[22],5.52 µM
same,"growth, % of control at 10 µM",[23],80.3%
same,GI50,NCI-H23 [24],6.45 µM
same,GI50,[25],1.77 µM
same,GI50,[26],8.25 µM
same,"growth, % of control at 10 µM",[27],98.2%
same,GI50,[28],6.48 µM
same,"growth, % of control at 10 µM",A498,35.7%
same,"growth, % of control at 10 µM",[29],80.1%
same,GI50,MDA-MB-468,2.11 µM
same,GI50,[30],2.96 µM
same,GI50,CCRF-CEM [32],3.65 µM
same,GI50,786-0,5.62 µM
same,GI50,[33],8.99 µM
same,"growth, % of control at 10 µM",U-251 [35],47.3%
